Assay results gathered from unrelated publications.

With `Cc1ccc2cncc(N3CCc4c(cc(Cn5ccnc5)cc4-c4cn(C)nc4C(F)(F)F)C3=O)c2c1` the Tmax was 78 min (male CD-1 mouse, plasma; oral, 50 mg/kg).
`COc1nc(-c2cc(C)c(N[C@@H](C)c3cc(F)cc(F)c3)nn2)ccc1-n1cnc(C)c1` gave a Tmax of 4.98 min (male CD-1 mouse, plasma; intravenous, 1 mg/kg, single dose).
With `Cc1cc(Nc2ccc(S(F)(F)(F)(F)F)cc2)n2ccnc2n1` the Tmax was 30 min (male Swiss mouse, plasma; oral, 100 mg/kg, single dose).
With `Cc1ccc(NC(=O)c2ccc(CN3CCN(C)CC3)cc2)cc1Nc1nccc(-c2cncc(-c3oncc3C)c2)n1` the Tmax was 120 min (male C57BL/6 mouse, brain; oral, 100 mg/kg/day).
The Tmax of `Cc1c(-c2cc3ccccc3n2Cc2ccc(F)cc2)nc2cc(C(=O)N3CCC[C@@H](N)C3)ccn12` is reported as 30 min (male BALB/c mouse, plasma; oral, 10 mg/kg).
`COc1ccc(C[C@@H](C(=O)NO)n2cc(CNS(=O)(=O)c3ccc(-c4ccccc4)s3)nn2)cc1` has a Tmax of 20 min (female CD-1 mouse, plasma; intraperitoneal, 50 mg/kg).
For `CCCc1c(C2CCCCN2CCN2CCOCC2)[nH]c2cc(OC(F)(F)F)ccc12` (stereo not shown), the Tmax was 60 min (male mouse, plasma; oral, 30 mg/kg).
`CNC(=O)c1cc(Oc2ccc(NC(=O)Nc3ccc(Cl)c(C(F)(F)F)c3)c(F)c2)cc[n+]1[O-]` gave a Tmax of 324 min (mouse, plasma; oral, 10 mg/kg, single dose).
`Cc1cc(NC(=O)c2cccc3cc(-c4cccc5[nH]nc(N)c45)ccc23)ccc1F` gave a Tmax of 60 min (male CD-1 mouse, plasma; oral, 10 mg/kg).
With `CNC(=O)c1cc(OC)cc2c(N3CCc4c(cc(Cn5ccnc5)cc4-c4cn(C)nc4C(F)(F)F)C3=O)ccnc12` the Tmax was 48 min (male CD-1 mouse, plasma; oral, 50 mg/kg).
With `CC(C)(C)c1cc(NC(=O)Nc2ccc(Oc3ccnc4[nH]c(=O)cnc34)cc2F)n(-c2ccccc2)n1` the Tmax was 30 min (BALB/c mouse, plasma; oral, 10 mg/kg).
With `CC(C)(Nc1nc(-c2ccccn2)nc2ccccc12)c1ccccn1` the Tmax was 342 min (female BALB/c mouse, plasma; oral, 50 mg/kg).
`CCc1cc(C(=O)NC)c2nccc(N3CCc4c(cc(Cn5ccnc5)cc4-c4cn(C)nc4C(F)(F)F)C3=O)c2c1` gave a Tmax of 48 min (male CD-1 mouse, plasma; oral, 50 mg/kg).
The Tmax of `CN1C(=O)c2ccccc2[S@+]([O-])c2ccc(C(=O)NCCc3cccs3)cc21` is reported as 15 min (male C57BL/6 mouse, brain; intraperitoneal, 30 mg/kg, single dose).
`CC(C)NC(=O)COc1cccc(-c2nc(Nc3ccc4[nH]ncc4c3)c3ccccc3n2)c1` gave a Tmax of at most 120 min (male C57BL/6 mouse, plasma; oral, 100 mg/kg).
`COc1ccc(CNc2c3c(nc4ccc(C#N)cc24)CCN(C(C)=O)C3)cc1Cl` gave a Tmax of 15 min (mouse, plasma; intraperitoneal, 25 mg/kg).
`Cc1cc(C)cc(NC(=O)c2cnn(-c3ccc(C(C)C)cc3)c2C2CCNCC2)c1` gave a Tmax of about 300 min (SCID mouse, plasma; oral, 50 mg/kg, single dose).
`COc1ccc2nccc(N3CCc4c(cc(Cn5ccnc5)cc4-c4cn(C)nc4C(F)(F)F)C3=O)c2c1` gave a Tmax of 42 min (male CD-1 mouse, plasma; oral, 10 mg/kg).
With `COc1nc(-c2cc(C)c(N[C@@H](C)c3ccc(F)cc3)nn2)ccc1-n1cnc(C)c1` the Tmax was 60 min (male CD-1 mouse, plasma; oral, 5 mg/kg, single dose).
`O=C(c1nc2ccc(F)cc2[nH]1)c1c[nH]c2c(F)cccc12` gave a Tmax of about 15 min (female mouse, plasma; intraperitoneal, 6 mg/kg).
For `O=S(=O)(c1ccc(-c2ccc3nccc(Nc4ccncn4)c3c2)cc1)N1CCOCC1`, the Tmax was 15 min (female BALB/c mouse, plasma; intraperitoneal, 10 mg/kg).
For `CC(C)(C)c1ccc(O)c(CN(Cc2cc(C(C)(C)C)ccc2O)C2CCC(NC(N)=O)CC2)c1` (stereo not shown), the Tmax was 15 min (male C57BL/6 mouse, plasma; intraperitoneal, 25 mg/kg, single dose).
For `NC[C@@H]1O[C@H](O[C@H]2[C@@H](O)[C@H](O[C@@H]3[C@@H](O)[C@H](N)C[C@H](N)[C@H]3O[C@H]3O[C@H](CO)[C@@H](O)[C@H](O)[C@H]3N)O[C@@H]2CO)[C@H](N)[C@@H](O)[C@@H]1O`, the Tmax was 60 min (male BALB/c mouse, plasma; oral, 500 mg/kg).
The Tmax of `CC(C)c1cnn2c(NCc3ccccc3)cc(NC[C@H]3CCNC[C@@H]3O)nc12` is reported as 120 min (male CD-1 mouse, plasma; oral).
With `COC(=O)CN(CCCc1ccccc1)CC(=O)N[C@@H](Cc1c[nH]cn1)c1nc(C)no1` the Tmax was 10 min (male C57BL/6 mouse, plasma; intraperitoneal, 30 mg/kg).
`COc1nc(-c2cc(C)c(N[C@@H](C)c3c(F)cc(F)cc3F)nn2)ccc1-n1cnc(C)c1` gave a Tmax of 4.98 min (male CD-1 mouse, plasma; intravenous, 1 mg/kg, single dose).
`COc1ccc2c3c1O[C@H]1C[C@@H](OC(=O)c4ccccc4)C=C[C@@]31CCN(C)C2` has a Tmax of 3 min (mouse, blood; intravenous, 3 mg/kg).
With `CSc1cc(Oc2ccnc3[nH]c(=O)cnc23)ccc1NC(=O)Nc1cc(C(C)(C)C)nn1-c1ccccc1` the Tmax was 60 min (BALB/c mouse, plasma; intravenous, 2 mg/kg).
With `CCc1ccc(Cc2cc([C@@H]3O[C@H](CO)[C@@H](O)[C@H](O)[C@H]3O)cc3c2CCC3)cc1` the Tmax was 30 min (male C57BL/6 mouse, plasma; oral, 1 mg/kg).
For `CC=Cc1ccc(O)c(OC)c1`, the Tmax was 5 min (mouse, plasma; intranasal, 100 mg/kg).
With `CN1CCC[C@H](CN2c3ccccc3Sc3ccccc32)C1.O=C(O)CCC(=O)O` the Tmax was 120 min (mouse, plasma; oral, 64 mg/kg, single dose).
With `CNC(=O)[C@H](Cc1c[nH]cn1)NC(=O)CN(CCCc1ccccc1)CC(=O)O` the Tmax was 10 min (male C57BL/6 mouse, plasma; intraperitoneal, 30 mg/kg).
For `OC[C@H]1O[C@@H](c2ccc(Cl)c(Cc3ccc(O[C@H]4CCOC4)cc3)c2)[C@H](O)[C@@H](O)[C@@H]1O`, the Tmax was 4.8 min (CD-1 mouse, plasma; intravenous, 5 mg/kg).
For `C=CC(=O)N1CC2CC(n3nc(-c4ccc(C(=O)Nc5ccccn5)cc4)c4c(N)ncnc43)CC2C1` (stereo not shown), the Tmax was 15 min (SCID mouse, plasma; oral, 0.2 mg/kg).
`CNCCN(C)c1cc(C#N)cc(CCc2cc(C)cc(N)n2)c1` gave a Tmax of 15 min (male BALB/c mouse, plasma; oral, 10 mg/kg).
`CS(=O)(=O)CCNCc1ccc(-c2ccc3ncnc(Nc4ccc(OCc5cccc(F)c5)c(Cl)c4)c3c2)o1` gave a Tmax of 480 min (nude mouse, plasma; oral, 200 mg/kg, single dose).
`CCc1cc(OC)c2nccc(N3CCc4c(cc(Cn5ccnc5)cc4-c4cn(C)nc4C(F)(F)F)C3=O)c2c1` has a Tmax of 42 min (male CD-1 mouse, plasma; oral, 50 mg/kg).
For `CC1(C)CC[C@]2(C(=O)O)CC[C@]3(C)C(=CC[C@@H]4[C@@]5(C)C[C@@H](O)[C@H](OC(=O)/C=C/c6ccc(O)cc6)C(C)(C)[C@@H]5CC[C@]43C)[C@@H]2C1` (relative stereo), the Tmax was 30 min (mouse, plasma; intraperitoneal, 85 µmol/kg, single dose).
`CC(C)Oc1c(NC(=O)c2ccc(NC(=O)[C@H](CC(N)=O)NC(=O)c3ccc(NC(=O)c4ccc(C#N)cc4)cc3)cc2)ccc(C(=O)Nc2ccc(C(=O)O)cc2)c1O` gave a Tmax of 100 min (male CD-1 mouse, plasma; subcutaneous, 5 mg/kg, single dose).
With `COc1ccc(C(O)COc2ccc(-c3csc(-c4ccc(OCC(O)c5ccc(OC)c(OC)c5)cc4)n3)cc2)cc1OC` (stereo not shown) the Tmax was 60 min (C57BL/6 mouse, plasma; oral, 10 mg/kg).
